Measurements taken from the array DNA melting data of Ke et al. (doi:10.1101/2024.01.08.574731).

Legend:
[1] = folding enthalpy; higher = less favourable; fluorescence melt of hairpins on a sequencing array, two-state fit; settings: sodium 0.088 M
Outline: (§1)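 On a sequenced MiSeq flow cell, library hairpins with annealed Cy3 and quencher oligos were imaged for Cy3 fluorescence in 2.5 °C steps up to 60 °C, in 50 mM Na-HEPES pH 8.0, 25 mM NaCl. Normalisation used pre-quench Cy3 and control constructs. Bootstrapped two-state fits gave melting temperature and folding enthalpy, combined by inverse variance across four replicates and with fitted temperatures raised by 9.35 °C to match UV melts.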

[2] = melting temperature; fluorescence melt of hairpins on a sequencing array, two-state fit, raised by 9.35 °C to match UV melts; settings: sodium 0.088 M
Outline: as §1

GATCTTTCACAAGATC ((((((....))))))
folding enthalpy [1]: -128 kJ/mol
Tm [2]: 43.1 °C

GCTAAAGGAAACCTTAGC (((((.(....).)))))
folding enthalpy [1]: -108 kJ/mol
Tm [2]: 37.1 °C

GTGACACGAAAGTGACAC (((.(((....))).)))
folding enthalpy [1]: -166 kJ/mol
Tm [2]: 58.7 °C

GCTGTCGAAAGACCGAGC ((((((....)))..)))
folding enthalpy [1]: -88 kJ/mol
Tm [2]: 37 °C

GATCGATCATTCGATC ((((((....))))))
folding enthalpy [1]: -165 kJ/mol
Tm [2]: 53.7 °C

GCCAGGCGAAAGCTTTGC ((.(.((....)).).))
folding enthalpy [1]: -48.2 kJ/mol
Tm [2]: 33.4 °C

GGCGTTCGAAAGAATGCC (((.(((....))).)))
folding enthalpy [1]: -236 kJ/mol
Tm [2]: 62.8 °C

GATCCACTTATGGATC ((((((....))))))
folding enthalpy [1]: -180 kJ/mol
Tm [2]: 50.8 °C

GGGACTGCGAAAGCACCC (((..(((....))))))
folding enthalpy [1]: -37.7 kJ/mol
Tm [2]: 37.3 °C

GGCCATTCGAAAGAAGCC (((..(((....))))))
folding enthalpy [1]: -83.3 kJ/mol
Tm [2]: 33.1 °C

GATCGCATATGCGATC ((((((....))))))
folding enthalpy [1]: -141 kJ/mol
Tm [2]: 68.8 °C

GATCTCGTTGGAGATC ((((((....))))))
folding enthalpy [1]: -177 kJ/mol
Tm [2]: 54.2 °C

GAGAGGAAACTCTC (((((....)))))
folding enthalpy [1]: -98.1 kJ/mol
Tm [2]: 44.6 °C

GAAGGCGCGAAAGCGTTC (((..(((....))))))
folding enthalpy [1]: -39.2 kJ/mol
Tm [2]: 30.9 °C

GCGAACGGAAACACTCGC ((((..(....)..))))
folding enthalpy [1]: -91.8 kJ/mol
Tm [2]: 32.3 °C

GCTCCCGAAAGGGTTAGC ((((((....)))..)))
folding enthalpy [1]: -68 kJ/mol
Tm [2]: 43.3 °C

GCTAGGCGAAAGCCAGC (((.(((....))))))
folding enthalpy [1]: -90.8 kJ/mol
Tm [2]: 62.9 °C

GGTTATCGAAAGATGACC (((.(((....))).)))
folding enthalpy [1]: -204 kJ/mol
Tm [2]: 51.7 °C

GCGGAGCGAAAGCACAGC ((.(.((....)).).))
folding enthalpy [1]: -72.8 kJ/mol
Tm [2]: 58 °C

GGGCCCGAAAGGGATCCC ((((((....)))..)))
folding enthalpy [1]: -62.6 kJ/mol
Tm [2]: 56.6 °C

GCTGAGACGAAAGTCAGC (((..(((....))))))
folding enthalpy [1]: -89.7 kJ/mol
Tm [2]: 49.1 °C

GATCGTTAACACGATC ((((((....))))))
folding enthalpy [1]: -158 kJ/mol
Tm [2]: 52.3 °C

GATCCGATTTCGGATC ((((((....))))))
folding enthalpy [1]: -138 kJ/mol
Tm [2]: 62.6 °C

GGTTCTGGAAACAGGACC (((.(((....))).)))
folding enthalpy [1]: -190 kJ/mol
Tm [2]: 50.6 °C

AGACTGAAAAGTCT (((((....)))))
folding enthalpy [1]: -70.8 kJ/mol
Tm [2]: 46 °C

GATCATATTCATGATC ((((((....))))))
folding enthalpy [1]: -156 kJ/mol
Tm [2]: 47.8 °C

GATCCCCCTGGGATC ((((((...))))))
folding enthalpy [1]: -161 kJ/mol
Tm [2]: 62.1 °C

GAACACGAAAGTGCCTTC ((((((....)))..)))
folding enthalpy [1]: -78.2 kJ/mol
Tm [2]: 32.9 °C

GCTTCGCGAAAGCGGCGC ((..(((....)))..))
folding enthalpy [1]: -65.4 kJ/mol
Tm [2]: 51.9 °C

GCGAAGCGAAAGCTTTGC ((.((((....)))).))
folding enthalpy [1]: -93.5 kJ/mol
Tm [2]: 62.6 °C

GCCGCGCGAAAGCGCCGC ((.((((....)))).))
folding enthalpy [1]: -69.4 kJ/mol
Tm [2]: 59.7 °C

GATCCGCATCGGATC ((((((...))))))
folding enthalpy [1]: -160 kJ/mol
Tm [2]: 56.5 °C

GCTATGCGAAAGCACGGC ((..(((....)))..))
folding enthalpy [1]: -74.1 kJ/mol
Tm [2]: 41.4 °C

GGGACAGGAAACTGCCCC (((.(((....))).)))
folding enthalpy [1]: -147 kJ/mol
Tm [2]: 50.8 °C

GCGAGGCATCGC ((((....))))
folding enthalpy [1]: -110 kJ/mol
Tm [2]: 57.4 °C

GTGAAAGAAATTTCAC ((((((....))))))
folding enthalpy [1]: -123 kJ/mol
Tm [2]: 44.3 °C

GGCTCCGAAAGGATGCC ((((((....))).)))
folding enthalpy [1]: -130 kJ/mol
Tm [2]: 62.6 °C

GCTTGACGAAAGTCTAGC (((.(((....))).)))
folding enthalpy [1]: -147 kJ/mol
Tm [2]: 55.2 °C
